Assay outcomes deposited in PubChem by several laboratories.
FLuc inh counter: firefly luciferase enzyme inhibitors, primary screen, artefact control for luciferase-based inhibitor screens, biochemical, luminescence, ATPLite; inhibition, % at 10 µM; Luciferin 4-monooxygenase (Photinus pyralis), P08659; 10 min; AID 1006, 2008; hit rate 1.5% among 200,000;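 active = inhibition above about 50% when tested at 10 µM, limit read from the data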
Target sequence (P08659 whole entry, looked up): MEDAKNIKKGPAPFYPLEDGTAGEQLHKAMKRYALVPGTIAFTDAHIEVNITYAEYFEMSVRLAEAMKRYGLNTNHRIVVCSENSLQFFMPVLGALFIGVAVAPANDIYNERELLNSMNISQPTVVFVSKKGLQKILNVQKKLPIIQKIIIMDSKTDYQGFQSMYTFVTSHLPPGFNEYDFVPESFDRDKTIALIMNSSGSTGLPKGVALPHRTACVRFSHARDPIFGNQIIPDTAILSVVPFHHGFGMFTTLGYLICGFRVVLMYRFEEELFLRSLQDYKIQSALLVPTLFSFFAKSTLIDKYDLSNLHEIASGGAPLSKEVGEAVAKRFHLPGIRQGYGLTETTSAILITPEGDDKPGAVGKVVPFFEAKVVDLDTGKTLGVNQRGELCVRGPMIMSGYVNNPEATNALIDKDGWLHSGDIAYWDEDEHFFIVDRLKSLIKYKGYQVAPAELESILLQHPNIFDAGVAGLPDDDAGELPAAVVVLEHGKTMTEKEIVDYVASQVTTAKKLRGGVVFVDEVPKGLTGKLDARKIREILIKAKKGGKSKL
APP 5UTR inh: inhibitors of APP translation via 5'UTR reporter, primary screen, APP 5'UTR luciferase, SH-SY5Y cells | hit rate 0.82% among 190,000 | SH-SY5Y APP 5'UTR-luciferase reporter, luminescence | inhibition, % at 2 µM | AID 1285, 2008;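 active = inhibition above a set limit, derived from the sample mean plus 3 SD, cut at about 45% in these data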
FLuc stim CS: FLuc activators, initial screening, artefact control for FLuc-dependent activation tests, biochemical, ATPlite luminescence; ATPlite luciferase biochemical, 10 min; 0 = ATP-free wells, 1 = DMSO control; activation factor at 10 µM; 200,000 tested, under 10 active;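 active = luciferase activation factor, scaled between plate controls, of at least 2 with compound at 10 µM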
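test system = cell-free luciferase reagent | medium = PBS as buffer for the ATP substrate | dosing = test compounds dosed from 2 mM stocks in 100% DMSO | incubation = 10 min at ambient temperature | detection = luminescence measurement of luciferase light output | benchmarks = low control with PBS replacing ATP, high control enzyme plus ATP without compound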
APP 5'UTR act: activators of APP 5'UTR luciferase reporter, primary screen, SH-SY5Y cells; SH-SY5Y APP 5'UTR luciferase reporter, luminescence; zero percent = DMSO vehicle wells; activation, % at 2 µM; hit rate 1% among 190,000;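 active = activation above a set limit, based on mean plus 3 SD of controls, cut at about 140% in these data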
NF-kB expr up: activators of NF-kB expression in neurons, primary screen, cell-based, HTS; fold change at 12.5 µM; AID 1239, 2008; hit rate 1.6% among 190,000; human neuronal cells, NF-kB reporter expression; stronger effect = higher value; in the data active = fold change above about 3.3
STAT1 activator: STAT1 signaling activators, primary screen, cell-based, HTS, luciferase reporter. activation (% of control), % at 5.5 µM. NIH 3T3 STAT1-luciferase reporter, IFN-gamma, luminescence; 100% = IFN-gamma alone, no compound. hit rate 2.6% among 200,000;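 active = activation above the screen-wide mean activation plus 3 SD, cut at about 130% in these data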;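 note: raw ratio to IFN-gamma control signal so 100% means no change and 0% no light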
Starred values were filed as active, the others as inactive. Shown are actives, neighbours in structure and some others; about 4.8% of the full set was active somewhere.

What do the screens show for `Cc1cccc(NC(=S)NNC(=O)c2csc(C)c2)c1`?
FLuc inh counter: 57*; APP 5UTR inh: -61; FLuc stim CS: 0.4; APP 5'UTR act: 61; NF-kB expr up: 2.6; STAT1 activator: 98

Results for CC(C)c1nnc(NC(=O)c2cccs2)s1 ?
FLuc inh counter: 11; FLuc stim CS: 0.9; NF-kB expr up: 2.7; STAT1 activator: 129*

Results for NC(=O)c1ccccc1N/C=C/C(=O)c1ccccc1 ?
FLuc inh counter: 89*; APP 5UTR inh: -132; FLuc stim CS: 0.1; APP 5'UTR act: 132; NF-kB expr up: 5.5*; STAT1 activator: 91

Results for c1ccc(-c2ncc(-c3ccn[nH]3)s2)cc1 ?
FLuc inh counter: 66*; APP 5UTR inh: -230; FLuc stim CS: 0.3; APP 5'UTR act: 230*; NF-kB expr up: 7.3*; STAT1 activator: 120

Results for N/C(=N\OC(=O)Cc1ccc(-c2ccccc2)cc1)c1ccccn1 ?
FLuc inh counter: -5; APP 5UTR inh: -7; FLuc stim CS: 1.1; APP 5'UTR act: 7; NF-kB expr up: 0.57; STAT1 activator: 101

Results for CCc1ccc2nc(SCC(=O)N3CC(=O)Nc4ccccc43)c(C#N)cc2c1 ?
FLuc inh counter: 1; APP 5UTR inh: 94*; FLuc stim CS: 1; APP 5'UTR act: -94; NF-kB expr up: 1.2; STAT1 activator: 107

Results for Cc1cccc(OCCOCCSc2ncccn2)c1 ?
FLuc inh counter: -8; APP 5UTR inh: -22; FLuc stim CS: 1.1; APP 5'UTR act: 22; NF-kB expr up: 1.3; STAT1 activator: 110

What do the screens show for `O=C(N/N=C/c1ccc2c(c1)OCO2)C(O)c1ccccc1` (configuration not stated)?
FLuc inh counter: 13; APP 5UTR inh: 1; FLuc stim CS: 0.9; APP 5'UTR act: -1; NF-kB expr up: 1.1; STAT1 activator: 121

How did O=C(N/N=C/C=C\c1ccco1)c1cccs1 do in these assays?
FLuc inh counter: 15; APP 5UTR inh: -24; FLuc stim CS: 0.9; APP 5'UTR act: 24; NF-kB expr up: 2.1; STAT1 activator: 130*

What do the screens show for `COc1cc(CC(=O)NCc2ccc3c(c2)OCO3)cc(OC)c1OC`?
FLuc inh counter: -1; APP 5UTR inh: -5; FLuc stim CS: 1; APP 5'UTR act: 5; NF-kB expr up: 1.3; STAT1 activator: 100

Results for CCn1cc(S(=O)(=O)N2CCN(Cc3cccc(Cl)c3)CC2)cn1 ?
FLuc inh counter: 0; APP 5UTR inh: -6; FLuc stim CS: 1; APP 5'UTR act: 6; NF-kB expr up: 1.6; STAT1 activator: 90

How did O=C(NCCC1=CCCCC1)C1CCN(C(=O)Cc2ccccc2)CC1 do in these assays?
FLuc inh counter: -4; APP 5UTR inh: 28; FLuc stim CS: 1; APP 5'UTR act: -27; NF-kB expr up: 1.2; STAT1 activator: 96

Results for CCOC(=O)C(C(C)=O)c1c(Br)c(O)c(O)c2c(C(=O)c3ccc(C)cc3)coc12 (configuration not stated) ?
FLuc inh counter: -5; APP 5UTR inh: -5; FLuc stim CS: 1.1; APP 5'UTR act: 5; NF-kB expr up: 4.5*; STAT1 activator: 94

What do the screens show for `Cc1nc(SCC(=O)Nc2cc(Cl)ccc2[N+](=O)[O-])nc(C)c1C`?
FLuc inh counter: -3; APP 5UTR inh: 6; FLuc stim CS: 1; APP 5'UTR act: -6; NF-kB expr up: 0.6; STAT1 activator: 106

Results for O=C(N/N=C\c1ccc(Sc2ccccn2)o1)c1cccc(Br)c1 ?
FLuc inh counter: 0; APP 5UTR inh: 4; FLuc stim CS: 1; APP 5'UTR act: -4; NF-kB expr up: 0.91; STAT1 activator: 99

How did O=C(N/N=C/c1cccc(F)c1)NC1CCCCC1 do in these assays?
FLuc inh counter: 3; APP 5UTR inh: -13; FLuc stim CS: 1; APP 5'UTR act: 13; NF-kB expr up: 1.4; STAT1 activator: 120

How did Cc1ccc(C(=O)CSC2=C(C#N)C(c3ccco3)C3=C(CCCC3=O)N2)cc1 (configuration not stated) do in these assays?
FLuc inh counter: 0; APP 5UTR inh: 46*; FLuc stim CS: 1; APP 5'UTR act: -46; NF-kB expr up: 1.6; STAT1 activator: 103

How did CCOc1ccc(NC(=O)c2ccccn2)cc1 do in these assays?
FLuc inh counter: 96*; APP 5UTR inh: -116; FLuc stim CS: 0; APP 5'UTR act: 116; NF-kB expr up: 1.4; STAT1 activator: 46

What do the screens show for `COc1ccc(C)cc1N(CC(=O)Nc1ccc2c(c1)OCCO2)S(C)(=O)=O`?
FLuc inh counter: -3; APP 5UTR inh: -22; FLuc stim CS: 1; APP 5'UTR act: 21; NF-kB expr up: 1.1; STAT1 activator: 101

What do the screens show for `COc1ccccc1CNc1ccc(CNc2ncn[nH]2)cc1`?
FLuc inh counter: -3; APP 5UTR inh: 6; FLuc stim CS: 1; APP 5'UTR act: -6; NF-kB expr up: 5.3*; STAT1 activator: 102

How did COc1cccc(-c2nn(-c3ccccc3)cc2CO)c1 do in these assays?
FLuc inh counter: 0; APP 5UTR inh: -23; FLuc stim CS: 1; APP 5'UTR act: 23; NF-kB expr up: 1.7; STAT1 activator: 144*

Results for N/C(=N\OC(=O)c1cccc(Br)c1)c1ccccc1 ?
FLuc inh counter: 90*; APP 5UTR inh: 4; FLuc stim CS: 0.1; APP 5'UTR act: -4; NF-kB expr up: 5.3*; STAT1 activator: 127

How did Cc1cc(NC(=O)c2ccc(Cl)cc2)c(C(C)C)cc1O do in these assays?
FLuc inh counter: 7; APP 5UTR inh: -8; FLuc stim CS: 0.9; APP 5'UTR act: 8; NF-kB expr up: 0.86; STAT1 activator: 101

Results for C/C(=N\OC(=O)c1ccc(Cl)cc1)c1sc(-c2ccccc2)nc1C ?
FLuc inh counter: -12; APP 5UTR inh: 1; FLuc stim CS: 1.1; APP 5'UTR act: -1; NF-kB expr up: 4.4*; STAT1 activator: 112

Results for O=C(CNS(=O)(=O)c1ccccc1)Nc1ccc(C(F)(F)F)cc1 ?
FLuc inh counter: -5; APP 5UTR inh: 68*; FLuc stim CS: 1; APP 5'UTR act: -68; NF-kB expr up: 1.8; STAT1 activator: 94

Results for Cc1cc(C)n(-c2nc3c(c(=O)[nH]c(=O)n3C)n2C(C)C)n1 ?
FLuc inh counter: -3; APP 5UTR inh: 0; FLuc stim CS: 1; APP 5'UTR act: 0; NF-kB expr up: 1.1; STAT1 activator: 95
